Key:
[1] = biological target: Prostaglandin E2 receptor EP2 subtype (Mus musculus, UniProt Q62053); experiment: Displacement of [3H]PGE2 from mouse EP2 receptor expressed in CHO cells after 60 mins by scintillation counting; type: cell-based
[2] = biological target: T1, Prostaglandin E2 receptor EP1 subtype (Mus musculus, UniProt P35375); experiment: Displacement of [3H]PGE2 from mouse EP1 receptor expressed in CHO cells after 20 mins by scintillation counting; type: cell-based
T1 sequence (P35375 whole entry): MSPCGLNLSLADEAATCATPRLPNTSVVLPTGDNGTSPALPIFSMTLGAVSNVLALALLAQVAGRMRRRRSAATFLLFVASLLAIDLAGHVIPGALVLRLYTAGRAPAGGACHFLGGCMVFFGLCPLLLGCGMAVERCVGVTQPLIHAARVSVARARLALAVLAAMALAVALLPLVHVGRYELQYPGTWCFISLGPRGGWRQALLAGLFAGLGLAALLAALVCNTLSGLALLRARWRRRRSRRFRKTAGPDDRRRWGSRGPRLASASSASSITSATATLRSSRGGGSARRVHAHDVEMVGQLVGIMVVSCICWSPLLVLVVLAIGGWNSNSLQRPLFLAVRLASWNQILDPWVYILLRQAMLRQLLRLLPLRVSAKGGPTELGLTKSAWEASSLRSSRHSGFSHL

[3] = biological target: Prostaglandin E2 receptor EP4 subtype (Rattus norvegicus, UniProt P43114); experiment: Agonist activity at rat EP4 receptor expressed in CHO cells assessed as cAMP production after 10 mins by radioimmunoassay; type: functional, cell-based
Prostaglandin E2 receptor EP4 subtype (Rattus norvegicus, UniProt P43114), sequence (P43114 whole entry): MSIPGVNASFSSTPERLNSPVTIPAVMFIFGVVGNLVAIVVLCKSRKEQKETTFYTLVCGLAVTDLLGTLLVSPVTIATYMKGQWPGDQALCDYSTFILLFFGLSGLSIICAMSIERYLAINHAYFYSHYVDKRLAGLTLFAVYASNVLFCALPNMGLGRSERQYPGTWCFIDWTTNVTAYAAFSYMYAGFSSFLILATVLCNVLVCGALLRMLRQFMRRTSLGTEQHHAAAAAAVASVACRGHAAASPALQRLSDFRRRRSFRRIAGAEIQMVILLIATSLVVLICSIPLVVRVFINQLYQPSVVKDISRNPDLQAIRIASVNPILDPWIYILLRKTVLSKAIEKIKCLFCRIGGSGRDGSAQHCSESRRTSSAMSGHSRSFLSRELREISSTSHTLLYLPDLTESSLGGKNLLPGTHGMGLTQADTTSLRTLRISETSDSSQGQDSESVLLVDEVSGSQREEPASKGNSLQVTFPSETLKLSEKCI

[4] = biological target: Prostaglandin E2 receptor EP2 subtype (Rattus norvegicus, UniProt Q62928); experiment: Agonist activity at rat EP2 receptor expressed in CHO cells assessed as cAMP production after 10 mins by radioimmunoassay; type: functional, cell-based
Prostaglandin E2 receptor EP2 subtype (Rattus norvegicus, UniProt Q62928), sequence (Q62928 whole entry): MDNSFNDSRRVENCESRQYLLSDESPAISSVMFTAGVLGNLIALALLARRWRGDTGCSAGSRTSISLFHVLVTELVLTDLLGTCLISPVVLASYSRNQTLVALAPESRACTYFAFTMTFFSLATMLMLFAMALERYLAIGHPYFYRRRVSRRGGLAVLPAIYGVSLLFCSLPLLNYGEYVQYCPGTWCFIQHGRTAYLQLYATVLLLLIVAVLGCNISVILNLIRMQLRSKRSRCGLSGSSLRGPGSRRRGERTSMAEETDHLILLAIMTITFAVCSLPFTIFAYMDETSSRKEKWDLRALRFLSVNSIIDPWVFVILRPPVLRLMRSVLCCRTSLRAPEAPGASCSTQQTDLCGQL
Outline: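 CHO cells expressing rat EP2 receptor, seeded 1 × 10^5 cells/well and grown 2 days; washed, incubated 10 min at 37 °C in MEM with 2 µM diclofenac, then preincubated 10 min in assay medium with 1% BSA. Compound added, 10 min at 37 °C, stopped with ice-cold 10% trichloroacetic acid; cAMP measured by radioimmunoassay.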

[5] = biological target: Prostaglandin E2 receptor EP4 subtype (Mus musculus, UniProt P32240); experiment: Displacement of [3H]PGE2 from mouse EP4 receptor expressed in CHO cells after 60 mins by scintillation counting; type: cell-based
Prostaglandin E2 receptor EP4 subtype (Mus musculus, UniProt P32240), sequence (P32240 whole entry): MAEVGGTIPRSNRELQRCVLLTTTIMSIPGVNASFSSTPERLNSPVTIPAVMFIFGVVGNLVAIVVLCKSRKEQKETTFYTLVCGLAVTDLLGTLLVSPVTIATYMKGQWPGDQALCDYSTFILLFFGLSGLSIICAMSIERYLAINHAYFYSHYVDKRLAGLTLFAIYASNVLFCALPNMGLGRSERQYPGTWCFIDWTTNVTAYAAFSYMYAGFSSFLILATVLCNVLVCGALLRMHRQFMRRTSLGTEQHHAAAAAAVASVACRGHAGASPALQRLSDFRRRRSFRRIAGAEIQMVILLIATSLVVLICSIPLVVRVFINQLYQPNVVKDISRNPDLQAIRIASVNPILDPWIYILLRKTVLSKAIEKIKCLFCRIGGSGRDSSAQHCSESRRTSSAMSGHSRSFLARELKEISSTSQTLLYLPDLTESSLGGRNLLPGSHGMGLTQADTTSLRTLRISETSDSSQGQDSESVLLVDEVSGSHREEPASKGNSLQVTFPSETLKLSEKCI

[6] = biological target: T2, Prostaglandin E2 receptor EP3 subtype (Mus musculus, UniProt P30557); experiment: Displacement of [3H]PGE2 from mouse EP3 receptor expressed in CHO cells after 60 mins by scintillation counting; type: cell-based
T2 sequence (P30557 whole entry): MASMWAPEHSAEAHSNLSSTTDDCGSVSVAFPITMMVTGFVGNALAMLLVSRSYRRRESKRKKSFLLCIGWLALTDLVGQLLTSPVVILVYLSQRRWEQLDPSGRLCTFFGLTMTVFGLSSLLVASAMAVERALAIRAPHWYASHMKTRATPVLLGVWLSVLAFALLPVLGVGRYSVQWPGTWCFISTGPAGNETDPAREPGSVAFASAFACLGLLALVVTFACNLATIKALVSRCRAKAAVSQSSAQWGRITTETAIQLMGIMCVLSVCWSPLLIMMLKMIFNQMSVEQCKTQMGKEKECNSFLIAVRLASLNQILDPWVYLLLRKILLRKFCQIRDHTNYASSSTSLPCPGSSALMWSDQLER

Rattus norvegicus [7] = experiment: Induction of bone fracture healing in CrJ:CD(SD)IGS rat assessed as breaking strength of fractured fibulae at 3 ug/kg administered tropically as PLGA microsphere formulation measured after 17 days relative to control; type: functional
Outline: (§1)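 Male Sprague–Dawley rats, 8 weeks old. Under sodium pentobarbital (30–50 mg/kg) the left fibula midshaft was exposed and cut. Compound in PLGA microspheres injected topically at the fracture. At 17 days fibulae removed for three-point destructive bending; breaking strength expressed as % of the mean of nonfractured fibulae from intact rats, with vehicle-treated fractured controls.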

Rattus norvegicus [8] = experiment: Induction of bone fracture healing in CrJ:CD(SD)IGS rat assessed as breaking strength of fractured fibulae administered tropically as PLGA microsphere formulation measured after 17 days relative to control; type: functional, organism-based; outline: as §1
Rattus norvegicus [9] = experiment: Induction of bone fracture healing in CrJ:CD(SD)IGS rat assessed as breaking strength of fractured fibulae at 30 ug/kg administered tropically as PLGA microsphere formulation measured after 17 days relative to control; type: functional; outline: as §1
[10] = Drug release from PLGA microsphere assessed as compound remaining in microsphere at 100 ug/ml after 21 days; type: physicochemical; settings: 504 h
[11] = Drug release from PLGA microsphere assessed as compound remaining in microsphere at 100 ug/ml after 7 days; type: physicochemical; settings: 168 h
[12] = Drug release from PLGA microsphere assessed as compound remaining in microsphere at 100 ug/ml after 28 days; type: physicochemical; settings: 672 h
Rattus norvegicus [13] = experiment: Induction of bone fracture healing in CrJ:CD(SD)IGS rat assessed as breaking strength of fractured fibulae at 10 ug/kg administered tropically as PLGA microsphere formulation measured after 17 days relative to control; type: functional; outline: as §1
Rattus norvegicus [14] = experiment: Induction of bone fracture healing in CrJ:CD(SD)IGS rat assessed as breaking strength of fractured fibulae at 1 ug/kg administered tropically as PLGA microsphere formulation measured after 17 days relative to control; type: functional; outline: as §1
[15] = Drug release from PLGA microsphere assessed as compound remaining in microsphere at 100 ug/ml after 14 days; type: physicochemical; settings: 336 h
Rattus norvegicus [16] = experiment: Induction of bone fracture healing in CrJ:CD(SD)IGS rat assessed as breaking strength of fractured fibulae at 300 ug/kg administered tropically as PLGA microsphere formulation measured after 17 days relative to control; type: functional; outline: as §1
Rattus norvegicus [17] = experiment: Induction of bone fracture healing in CrJ:CD(SD)IGS rat assessed as breaking strength of fractured fibulae at 100 ug/kg administered tropically as PLGA microsphere formulation measured after 17 days relative to control; type: functional; outline: as §1

Prostaglandin E2 receptor EP2 subtype (Mus musculus, UniProt Q62053), sequence (Q62053 whole entry): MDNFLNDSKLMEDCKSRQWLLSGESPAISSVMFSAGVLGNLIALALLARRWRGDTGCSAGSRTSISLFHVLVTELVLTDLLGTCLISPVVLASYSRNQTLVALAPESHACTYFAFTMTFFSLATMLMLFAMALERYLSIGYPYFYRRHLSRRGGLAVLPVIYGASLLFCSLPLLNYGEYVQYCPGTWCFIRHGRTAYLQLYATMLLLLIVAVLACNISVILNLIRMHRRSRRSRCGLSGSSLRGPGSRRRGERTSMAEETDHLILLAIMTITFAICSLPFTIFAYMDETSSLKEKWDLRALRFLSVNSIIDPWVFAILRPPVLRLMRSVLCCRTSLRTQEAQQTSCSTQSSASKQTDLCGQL

Row | SMILES | Ki [1] | Ki [2] | EC50 [3] | EC50 [4] | Ki [5] | Ki [6] | Activity (Rattus norvegicus [7]) | Activity (Rattus norvegicus [8]) | Activity (Rattus norvegicus [9]) | Activity [10] | Activity [11] | Activity [12] | Activity (Rattus norvegicus [13]) | Activity (Rattus norvegicus [14]) | Activity [15] | Activity (Rattus norvegicus [16]) | Activity (Rattus norvegicus [17])
1 | Cc1ccc(-c2cccc(C[C@H](O)/C=C/[C@H]3CCC(=O)N3CCSc3nc(C(=O)O)cs3)c2)cc1 | 2 nM | 6100 nM | 15 nM | 380 nM | 0.43 nM | > 10000 nM | – | – | – | – | – | – | – | – | – | – | –
2 | Cc1cccc(C[C@H](O)/C=C/[C@H]2CCC(=O)N2CCSCCCC(=O)O)c1 | – | – | 5.7 nM | – | – | – | – | – | – | – | – | – | – | – | – | – | –
3 | O=C(O)c1csc(SCCN2C(=O)CC[C@@H]2/C=C/[C@@H](O)Cc2cccc(-c3cc4ccccc4o3)c2)n1 | 2.1 nM | 2700 nM | 5.3 nM | 1500 nM | 0.12 nM | 1700 nM | 83.3% | Dose-dependent effect | 116.6% | 80.1% | 95.7% | 60.8% | 104.2% | 76.1% | 88.6% | – | –
4 | O=C(O)c1csc(SCCN2C(=O)CC[C@@H]2/C=C/[C@@H](O)Cc2cccc(-c3nc4ccccc4o3)c2)n1 | 28 nM | > 10000 nM | 2.2 nM | 1600 nM | 0.12 nM | > 10000 nM | – | – | – | – | – | – | – | – | – | – | –
5 | O=C(O)CCCSCCN1C(=O)CC[C@@H]1/C=C/[C@@H](O)Cc1cccc(N2Cc3ccccc3C2)c1 | > 10000 nM | 7100 nM | 28 nM | – | 4.4 nM | > 10000 nM | – | – | – | – | – | – | – | – | – | – | –
6 | Cc1ccc(-c2cccc(C[C@H](O)/C=C/[C@H]3CCC(=O)N3CCSc3nc(C(=O)O)cs3)c2)c(C)c1 | 23 nM | 2400 nM | 160 nM | > 10000 nM | 3.5 nM | > 10000 nM | – | – | – | – | – | – | – | – | – | – | –
7 | O=C(O)CCCSCCN1C(=O)CC[C@@H]1/C=C/[C@@H](O)Cc1cccc(-c2nc3ccccc3o2)c1 | 1700 nM | 5000 nM | 13 nM | – | 0.2 nM | > 10000 nM | – | – | – | – | – | – | – | – | – | – | –
8 | O=C(O)CCCSCCN1C(=O)CC[C@@H]1/C=C/[C@@H](O)Cc1cccc(-c2ccccc2)c1 | > 10000 nM | > 10000 nM | 52 nM | – | 1.1 nM | > 10000 nM | – | – | – | – | – | – | – | – | – | – | –
9 | Cc1ccc2nc(-c3cccc(C[C@H](O)/C=C/[C@H]4CCC(=O)N4CCSc4nc(C(=O)O)cs4)c3)oc2c1 | 56 nM | 200 nM | 1.6 nM | 3200 nM | 0.16 nM | > 10000 nM | 84.4% | Dose-dependent effect | 71.6% | 86.6% | 100% | 87.6% | 87.1% | – | 95% | 167.4% | 124.6%
10 | O=C(O)CCCSCCN1C(=O)CC[C@@H]1/C=C/[C@@H](O)Cc1cccc(-c2nc3ccccc3s2)c1 | 720 nM | > 10000 nM | 3.2 nM | – | 0.36 nM | > 10000 nM | – | – | – | – | – | – | – | – | – | – | –
11 | O=C(O)CCCSCCN1C(=O)CC[C@@H]1/C=C/[C@@H](O)Cc1cccc(OCc2ccncc2)c1 | > 10000 nM | > 10000 nM | 46 nM | – | 28 nM | > 10000 nM | – | – | – | – | – | – | – | – | – | – | –
12 | O=C(O)c1csc(SCCN2C(=O)CC[C@@H]2/C=C/[C@@H](O)Cc2cccc(-c3nc4ccccc4s3)c2)n1 | 15 nM | 8000 nM | 13 nM | 2700 nM | 0.19 nM | > 10000 nM | – | – | – | – | – | – | – | – | – | – | –
13 | O=C(O)CCCSCCN1C(=O)CC[C@@H]1/C=C/[C@@H](O)Cc1cccc(-c2ccc3ccccc3c2)c1 | 2100 nM | > 10000 nM | 96 nM | – | 0.6 nM | > 10000 nM | – | – | – | – | – | – | – | – | – | – | –
14 | O=C(O)c1csc(SCCN2C(=O)CC[C@@H]2/C=C/[C@@H](O)Cc2cccc(-c3nc4cc(Cl)ccc4o3)c2)n1 | 67 nM | 650 nM | 4.9 nM | > 10000 nM | 0.2 nM | > 10000 nM | – | – | – | – | – | – | – | – | – | – | –
15 | O=C(O)CCCSCCN1C(=O)CC[C@@H]1/C=C/[C@@H](O)Cc1cccc(OCc2ccccn2)c1 | > 10000 nM | > 10000 nM | 0.61 nM | – | 0.89 nM | > 10000 nM | – | – | – | – | – | – | – | – | – | – | –
16 | O=C(O)CCCSCCN1C(=O)CC[C@@H]1/C=C/[C@@H](O)Cc1cccc(OCc2cccnc2)c1 | > 10000 nM | > 10000 nM | 19 nM | – | 4.7 nM | > 10000 nM | – | – | – | – | – | – | – | – | – | – | –
17 | O=C(O)CCCSCCN1C(=O)CC[C@@H]1/C=C/[C@@H](O)Cc1cccc(-c2ccccn2)c1 | 6100 nM | > 10000 nM | 86 nM | – | 4.8 nM | > 10000 nM | – | – | – | – | – | – | – | – | – | – | –
18 | Cc1cccc2oc(-c3cccc(C[C@H](O)/C=C/[C@H]4CCC(=O)N4CCSc4nc(C(=O)O)cs4)c3)nc12 | 22 nM | 7700 nM | 28 nM | 8500 nM | 0.21 nM | > 10000 nM | – | – | – | – | – | – | – | – | – | – | –
19 | O=C(O)CCCSCCN1C(=O)CC[C@@H]1/C=C/[C@@H](O)Cc1cccc(-c2ccc3[nH]ccc3c2)c1 | 3500 nM | > 10000 nM | 85 nM | – | 0.28 nM | > 10000 nM | – | – | – | – | – | – | – | – | – | – | –
20 | COc1ccc(-c2cccc(C[C@H](O)/C=C/[C@H]3CCC(=O)N3CCSc3nc(C(=O)O)cs3)c2)cc1 | 9.2 nM | 5400 nM | 15 nM | 4600 nM | 1.7 nM | > 10000 nM | – | – | – | – | – | – | – | – | – | – | –
21 | Cc1ccc(-c2cccc(C[C@H](O)/C=C/[C@H]3CCC(=O)N3CCSc3nc(C(=O)O)cs3)c2)cc1C | 1.5 nM | 2500 nM | 21 nM | 1400 nM | 0.35 nM | > 10000 nM | – | – | – | – | – | – | – | – | – | – | –
22 | O=C(O)c1csc(SCCN2C(=O)CC[C@@H]2/C=C/[C@@H](O)Cc2cccc(-c3nc4cc(Cl)ccc4s3)c2)n1 | 22 nM | 680 nM | 9.7 nM | > 10000 nM | 0.25 nM | > 10000 nM | – | – | – | – | – | – | – | – | – | – | –
23 | Cc1cc(C)c2oc(-c3cccc(C[C@H](O)/C=C/[C@H]4CCC(=O)N4CCSc4nc(C(=O)O)cs4)c3)nc2c1 | 24 nM | 3200 nM | 7.7 nM | > 10000 nM | 0.15 nM | > 10000 nM | – | – | – | – | – | – | – | – | – | – | –
